Drawing on ChEMBL document CHEMBL1128216, “Rational design and synthesis of small molecule, non-oligosaccharide selectin inhibitors: (alpha-D-mannopyranosyloxy)biphenyl-substituted carboxylic acids” (J Med Chem, 1995), this text covers inhibition and IC50 for 8 molecules.

The target of experiment [1] is T1, L-selectin (Mus musculus) (UniProt P18337).
T1 sequence (whole entry): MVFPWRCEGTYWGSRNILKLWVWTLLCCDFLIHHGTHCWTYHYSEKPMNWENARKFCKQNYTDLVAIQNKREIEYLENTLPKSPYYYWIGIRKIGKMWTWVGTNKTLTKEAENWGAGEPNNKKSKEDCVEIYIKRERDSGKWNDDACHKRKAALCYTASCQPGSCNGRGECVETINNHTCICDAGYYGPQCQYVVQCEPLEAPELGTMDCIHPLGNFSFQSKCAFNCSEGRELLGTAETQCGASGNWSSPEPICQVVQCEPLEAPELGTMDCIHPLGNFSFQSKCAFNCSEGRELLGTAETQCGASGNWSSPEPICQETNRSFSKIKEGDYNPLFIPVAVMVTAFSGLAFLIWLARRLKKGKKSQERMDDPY
Kind of experiment: In vitro inhibitory activity against sialyl Lewis X expressing HL60 cell binding to Selectin L at 8 mM concentration. Type of experiment: cell-based. The conditions noted are these: HL-60.

For experiment [2], the target named is T2, P-selectin (Homo sapiens) (UniProt P16109).
T2 sequence (whole entry): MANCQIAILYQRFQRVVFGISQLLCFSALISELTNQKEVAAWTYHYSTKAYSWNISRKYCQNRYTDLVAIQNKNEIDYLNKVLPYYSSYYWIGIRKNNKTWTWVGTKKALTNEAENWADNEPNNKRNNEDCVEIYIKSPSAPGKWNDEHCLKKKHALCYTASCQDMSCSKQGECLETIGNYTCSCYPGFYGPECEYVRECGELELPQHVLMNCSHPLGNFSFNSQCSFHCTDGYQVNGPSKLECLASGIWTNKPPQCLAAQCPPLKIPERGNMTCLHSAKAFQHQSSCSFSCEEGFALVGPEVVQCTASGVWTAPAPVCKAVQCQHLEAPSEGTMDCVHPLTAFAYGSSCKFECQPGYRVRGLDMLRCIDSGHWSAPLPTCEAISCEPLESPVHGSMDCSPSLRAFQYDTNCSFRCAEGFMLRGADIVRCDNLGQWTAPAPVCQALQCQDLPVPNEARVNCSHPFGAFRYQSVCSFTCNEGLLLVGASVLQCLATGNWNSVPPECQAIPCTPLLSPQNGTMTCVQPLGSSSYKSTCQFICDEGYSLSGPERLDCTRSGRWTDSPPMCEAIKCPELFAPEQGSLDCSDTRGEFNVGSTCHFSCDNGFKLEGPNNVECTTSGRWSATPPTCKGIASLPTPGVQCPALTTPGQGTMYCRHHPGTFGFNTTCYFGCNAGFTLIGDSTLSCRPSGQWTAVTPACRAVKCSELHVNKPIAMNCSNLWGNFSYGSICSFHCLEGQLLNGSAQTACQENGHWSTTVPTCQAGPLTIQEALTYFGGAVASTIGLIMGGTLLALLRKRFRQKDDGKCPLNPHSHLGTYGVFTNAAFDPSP
Kind of experiment: In vitro inhibitory activity against sialyl Lewis X expressing HL60 cell binding Selectin P at 25 mM concentration. As to conditions: HL-60. Type of experiment: cell-based.

Experiment [3] concerns the target T3, E-selectin (Homo sapiens, UniProt P16581).
T3 sequence (P16581 whole entry): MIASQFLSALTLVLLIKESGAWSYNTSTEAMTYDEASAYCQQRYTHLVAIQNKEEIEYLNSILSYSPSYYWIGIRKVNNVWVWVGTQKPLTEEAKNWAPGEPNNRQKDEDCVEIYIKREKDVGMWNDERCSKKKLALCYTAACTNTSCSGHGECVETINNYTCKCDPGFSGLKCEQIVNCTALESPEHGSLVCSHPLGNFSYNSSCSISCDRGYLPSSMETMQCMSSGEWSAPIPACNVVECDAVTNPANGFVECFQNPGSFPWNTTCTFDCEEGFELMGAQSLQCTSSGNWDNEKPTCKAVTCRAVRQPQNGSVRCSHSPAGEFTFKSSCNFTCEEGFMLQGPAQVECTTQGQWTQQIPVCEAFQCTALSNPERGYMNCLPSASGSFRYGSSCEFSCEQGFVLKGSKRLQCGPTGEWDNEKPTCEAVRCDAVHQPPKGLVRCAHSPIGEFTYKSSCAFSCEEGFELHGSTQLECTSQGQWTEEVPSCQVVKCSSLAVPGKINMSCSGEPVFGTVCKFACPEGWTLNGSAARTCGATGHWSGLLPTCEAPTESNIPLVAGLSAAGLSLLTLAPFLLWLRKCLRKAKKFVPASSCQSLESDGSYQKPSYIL
Kind of experiment: In vitro inhibition of HL60 (human leukemia) cell binding to human recombinant e-selectin. The class given is cell-based, HL-60. Summed up: (§1)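 Human E-selectin (lectin, EGF and two complement repeats) fused to mouse IgG was captured on anti-mouse IgG magnetic beads overnight at 4 °C. Wells were pre-blocked with 3% BSA/PBS. Compound in PBS was mixed with calcein-labelled HL60 cells (10⁷/mL, RPMI 1640 + 10% FCS) and beads (4 × 10⁶/mL) for 10 min at room temperature. Unbound cells were removed magnetically with two PBS washes, and bound cells were lysed in 1% NP40.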

For experiment [4], the target named is T1, L-selectin (Mus musculus). In words: In vitro inhibitory activity against sialyl Lewis X expressing HL60 cell binding to Selectin L at 6 mM concentration. Type of experiment: cell-based. As to conditions: HL-60.
Experiment [5] has as its target T2, P-selectin (Homo sapiens). Kind of experiment: In vitro inhibitory activity against sialyl Lewis X expressing HL60 cell binding Selectin P at 10 mM concentration. Type of experiment: cell-based. The conditions noted are these: HL-60.
Experiment [6] has as its target T4, E-selectin (Homo sapiens) (UniProt P16581).
T4 sequence (whole entry): T3 sequence (P16581 whole entry)
Kind of experiment: In vitro inhibitory activity against sialyl Lewis X expressing HL60 cell binding to recombinant human E-selectin at 17 mM concentration. The class given is cell-based. As to conditions: HL-60. Summed up: as §1

The target of experiment [7] is T5, P-selectin (Homo sapiens, UniProt P16109).
T5 sequence (P16109 whole entry): T2 sequence (whole entry)
Kind of experiment: In vitro inhibitory activity against sialyl Lewis X expressing HL60 cell binding Selectin P. Type of experiment: cell-based, HL-60.

Experiment [8] addresses T4, E-selectin (Homo sapiens). Kind of experiment: In vitro inhibitory activity against sialyl Lewis X expressing HL60 cell binding to recombinant human E-selectin at 20 mM concentration. Type of experiment: cell-based. As to conditions: HL-60. The gist of the method: as §1
The target of experiment [9] is T1, L-selectin (Mus musculus). In words: In vitro inhibitory activity against sialyl Lewis X expressing HL60 cell binding to Selectin L at 3 mM concentration. As to conditions: HL-60.
In experiment [10] the target is T2, P-selectin (Homo sapiens). Kind of experiment: In vitro inhibitory activity against sialyl Lewis X expressing HL60 cell binding Selectin P at 20 mM concentration. The class given is cell-based. As to conditions: HL-60.
Experiment [11] addresses T2, P-selectin (Homo sapiens). Kind of experiment: In vitro inhibitory activity against sialyl Lewis X expressing HL60 cell binding Selectin P at 27 mM concentration. Type of experiment: cell-based. As to conditions: HL-60.
Experiment [12] concerns the target T1, L-selectin (Mus musculus). Kind of experiment: In vitro inhibitory activity against sialyl Lewis X expressing HL60 cell binding Selectin L at 5 mM concentration. The class given is cell-based. As to conditions: HL-60.
The target in experiment [13] is T4, E-selectin (Homo sapiens). Kind of experiment: In vitro inhibitory activity against sialyl Lewis X expressing HL60 cell binding to recombinant human E-selectin at 32 mM concentration. Type of experiment: cell-based. As to conditions: HL-60. The gist of the method:
as §1

The target in experiment [14] is T2, P-selectin (Homo sapiens). In words: In vitro inhibitory activity against sialyl Lewis X expressing HL60 cell binding Selectin P at 24 mM concentration. The class given is cell-based. As to conditions: HL-60.
Experiment [15] concerns the target T4, E-selectin (Homo sapiens). Kind of experiment: In vitro inhibitory activity against sialyl Lewis X expressing HL60 cell binding to recombinant human E-selectin at 27 mM concentration. The class given is cell-based. The conditions noted are these: HL-60. The gist of the method:
as §1

Broadly, the inhibition is the share of the control response that was lost under treatment. As a reminder, the IC50 is the concentration that gives 50% inhibition. Regarding `O=C(O)COc1ccccc1-c1ccccc1O[C@H]1O[C@H](CO)[C@@H](O)[C@@H](O)[C@@H]1O`, the inhibition in [1] was 0%; in experiment [2], 20%. For the same molecule, the IC50 in experiment [3] came to 20 mM.

With `CC(C(=O)O)c1cccc(-c2ccccc2O[C@H]2O[C@H](CO)[C@@H](O)[C@@H](O)[C@@H]2O)c1` (stereo in doubt; 9s), the inhibition was 0% in [4] and 30% in experiment [5].

Take `O=C(O)C(Oc1cccc(-c2ccccc2O[C@H]2O[C@H](CO)[C@@H](O)[C@@H](O)[C@@H]2O)c1)c1ccccc1` (stereo partly specified): the inhibition in experiment [6] came to 70%; in [4] it was 0%. The molecule also had an IC50 in experiment [7] of 17 mM.

Consider `O=C(O)CCC(=O)c1ccc(-c2ccccc2O[C@H]2O[C@H](CO)[C@@H](O)[C@@H](O)[C@@H]2O)cc1`, for which the inhibition in [8] was 40%; in experiment [9], 0%; in experiment [10], 0%.

With `O=C(O)c1cccc(-c2ccccc2O[C@H]2O[C@H](CO)[C@@H](O)[C@@H](O)[C@@H]2O)c1`, the inhibition came to 0% in experiment [11] and 15% in experiment [4]. The IC50 in [3] was 16 mM.

Take `O=C(O)C[C@@H](NC(=O)c1cccc(-c2ccccc2O[C@H]2O[C@H](CO)[C@@H](O)[C@@H](O)[C@@H]2O)c1)C(=O)O`: the figures for the inhibition in experiment [12], in [10] and in experiment [13] were 0%, 40% and 0%, respectively.

As to `O=C(O)COCc1cccc(-c2ccccc2O[C@H]2O[C@H](CO)[C@@H](O)[C@@H](O)[C@@H]2O)c1`, the results for the inhibition in experiment [4] and in experiment [14] were 30% and 0%, respectively. The IC50 in [3] turned out to be 9.5 mM.

With `NCCCC[C@H](NC(=O)c1ccc(-c2ccccc2O[C@H]2O[C@H](CO)[C@@H](O)[C@@H](O)[C@@H]2O)cc1)C(=O)O`, in experiment [15], the inhibition came to 33%.
